In ChEMBL document CHEMBL3108706, “Design, synthesis, and biological activity of novel dicoumarol glucagon-like peptide 1 conjugates” (J Med Chem, 2013):
Active and inactive are the calls of the source. The calls are words filed in the database; no cut-off is given here.

Assays:
[1] = tested on: Rattus norvegicus; assay: Anticoagulant activity in Sprague-Dawley rat assessed as prothombin time at 150 nmol/kg, iv administered for 6 days measured on day 7 by coagulometric analysis (reference value: 13.5 +/- 0.32 secs); format: functional
[2] = tested on: Rattus norvegicus; assay: Anticoagulant activity in Sprague-Dawley rat assessed as prothombin time at 25 nmol/kg, iv administered for 6 days measured on day 7 by coagulometric analysis (reference value: 13.5 +/- 0.32 secs); format: functional
[3] = tested on: Mus musculus; assay: Hypoglycemic activity in C57BL/6J-m+/+Leprdb (db/db) mouse assessed as time required to reduce plasma glucose level below 8.35 mM at 150 nmol/kg, ip administered for 0.5 hrs; format: functional
Outline: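 Non-fasted male db/db mice (7 weeks, free access to food and water) got a single ip injection (25 or 150 nmol/kg) or saline. Glucose AUC0−48h and the time for glucose to return below 8.35 mM were derived. Mean ± SD, n = 6.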

[4] = tested on: Mus musculus; assay: Hypoglycemic activity in C57BL/6J-m+/+Leprdb (db/db) mouse assessed as time required to reduce plasma glucose level below 8.35 mM at 25 nmol/kg, ip administered for 0.5 hrs; format: functional
Outline: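 Non-fasted male db/db mice (7 weeks, free access to food and water) got a single ip injection (25 or 150 nmol/kg) or saline. Mean ± SD, n = 6.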

[5] = tested on: Mus musculus; assay: Hypoglycemic activity in C57BL/6J-m+/+Leprdb (db/db) mouse assessed as reduction of plasma glucose level at 25 nmol/kg, ip administered 0.5 hrs prior to glucose challenge measured after 18 to 21 hrs by IPGTT (reference value: >30 mM); format: functional
[6] = tested on: Mus musculus; assay: Hypoglycemic activity in C57BL/6J-m+/+Leprdb (db/db) mouse assessed as reduction of plasma glucose level at 25 nmol/kg, ip administered 0.5 hrs prior to glucose challenge measured at 21.5 hrs by IPGTT (reference value: >30 mM); format: functional
[7] = tested on: Mus musculus; assay: Hypoglycemic activity in C57BL/6J-m+/+Leprdb (db/db) mouse assessed as reduction of plasma glucose level at 25 nmol/kg, ip administered 0.5 hrs prior to glucose challenge measured at 21.5 to 24 hrs by IPGTT; format: functional, organism-based
[8] = tested on: Mus musculus; assay: Hypoglycemic activity in C57BL/6J-m+/+Leprdb (db/db) mouse assessed as reduction of plasma glucose level at 25 nmol/kg, ip administered 0.5 hrs prior to glucose challenge measured up to 17 hrs by IPGTT (reference value: >30 mM); format: functional
[9] = Mean residence time in Sprague-Dawley rat at 15 nmol/kg, sc by LC-MS/MS analysis; format: ADME, organism-based; conditions: in vivo
[10] = Elimination half life in Sprague-Dawley rat at 15 nmol/kg, sc by LC-MS/MS analysis; format: ADME, organism-based; conditions: in vivo, read-out: beta t1/2 (converted)
[11] = tested on: Rattus norvegicus; assay: AUC (0 to infinity) in Sprague-Dawley rat at 15 nmol/kg, sc by LC-MS/MS analysis; format: ADME, organism-based, Plasma; parameters: dose 15 nmol/kg, route subcutaneous, time infinity; conditions: in vivo
[12] = Cmax in Sprague-Dawley rat at 15 nmol/kg, sc by LC-MS/MS analysis; format: ADME, organism-based; parameters: dose 15 nmol/kg, route subcutaneous; conditions: in vivo
[13] = Tmax in Sprague-Dawley rat at 15 nmol/kg, sc by LC-MS/MS analysis; format: ADME, organism-based; conditions: in vivo
[14] = tested on: Rattus norvegicus; assay: Antidiabetic activity in Sprague-Dawley rat assessed as reduction of plasma glucose level at 25 nmol/kg, ip administered 0.5 hrs prior to glucose challenge measured at 15 to 60 mins by OGTT; format: functional, organism-based
[15] = tested on: Rattus norvegicus; assay: Antidiabetic activity in Sprague-Dawley rat assessed as increase of plasma insulin level at 25 nmol/kg, ip administered 0.5 hrs prior to glucose challenge measured for 120 mins by ELISA; format: functional, organism-based
Outline: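 SD rats (200−250 g, n = 6/group) were fasted 12 h and given compound ip (25 nmol/kg) or saline 0.5 h before oral glucose (10 g/kg). Tail-vein blood glucose was read with a meter at −30, 0, 15, 30, 45, 60, 90, 120 and 180 min. Insulin was measured by rat insulin ELISA. Mean ± SD.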

[16] = tested on: Rattus norvegicus; assay: Antidiabetic activity in Sprague-Dawley rat assessed as increase of plasma insulin level at 25 nmol/kg, ip administered 0.5 hrs prior to glucose challenge measured at 45 mins by ELISA; format: functional
[17] = tested on: Rattus norvegicus; assay: Antidiabetic activity in Sprague-Dawley rat assessed as reduction of plasma glucose level at 25 nmol/kg, ip administered 0.5 hrs prior to glucose challenge by OGTT (reference value: 13.32 +/- 1.84 mM); format: functional
[18] = target: albumin (Homo sapiens, UniProt P02768); assay: Binding affinity to human serum albumin at 100 ug/mL after 3 hrs relative to control; format: ADME; conditions: read-out: PB (converted)
Chain of albumin (P02768 whole entry): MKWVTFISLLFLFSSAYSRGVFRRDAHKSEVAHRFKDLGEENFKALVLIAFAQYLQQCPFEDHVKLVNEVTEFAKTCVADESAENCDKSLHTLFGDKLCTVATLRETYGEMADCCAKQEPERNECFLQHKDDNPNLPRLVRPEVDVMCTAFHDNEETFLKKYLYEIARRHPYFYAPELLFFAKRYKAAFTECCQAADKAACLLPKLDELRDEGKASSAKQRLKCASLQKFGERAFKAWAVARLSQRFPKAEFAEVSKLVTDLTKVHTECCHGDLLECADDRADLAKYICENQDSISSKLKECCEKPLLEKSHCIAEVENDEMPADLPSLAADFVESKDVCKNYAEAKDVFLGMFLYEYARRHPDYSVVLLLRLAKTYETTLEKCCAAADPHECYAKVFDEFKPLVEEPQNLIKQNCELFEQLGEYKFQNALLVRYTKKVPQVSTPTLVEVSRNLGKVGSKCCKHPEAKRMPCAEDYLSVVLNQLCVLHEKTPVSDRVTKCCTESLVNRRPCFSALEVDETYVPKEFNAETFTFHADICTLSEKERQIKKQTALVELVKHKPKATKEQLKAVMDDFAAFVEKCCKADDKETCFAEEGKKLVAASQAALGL
Outline: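 Peptide at 100 μg/mL in PBS (50 μL) was incubated with HSA-conjugated Sepharose resin for 3 h at 25 °C, then centrifuged (1000 rpm, 10 min). Unbound peptide in the supernatant was quantified by micro BCA assay. Nonspecific adsorption was corrected with NHS-inactivated, albumin-free resin.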

[19] = Half life in Sprague-Dawley rat plasma at 1000 ng/mL by LC-MS/MS analysis; format: ADME, cell-free
[20] = target: Glucagon-like peptide 1 receptor (Homo sapiens, UniProt P43220); assay: Activation of human GLP-1 receptor overexpressed in HEK293 cells assessed as cAMP accumulation after 20 mins by HTRF assay; format: functional, cell-based
Chain of Glucagon-like peptide 1 receptor (P43220 whole entry): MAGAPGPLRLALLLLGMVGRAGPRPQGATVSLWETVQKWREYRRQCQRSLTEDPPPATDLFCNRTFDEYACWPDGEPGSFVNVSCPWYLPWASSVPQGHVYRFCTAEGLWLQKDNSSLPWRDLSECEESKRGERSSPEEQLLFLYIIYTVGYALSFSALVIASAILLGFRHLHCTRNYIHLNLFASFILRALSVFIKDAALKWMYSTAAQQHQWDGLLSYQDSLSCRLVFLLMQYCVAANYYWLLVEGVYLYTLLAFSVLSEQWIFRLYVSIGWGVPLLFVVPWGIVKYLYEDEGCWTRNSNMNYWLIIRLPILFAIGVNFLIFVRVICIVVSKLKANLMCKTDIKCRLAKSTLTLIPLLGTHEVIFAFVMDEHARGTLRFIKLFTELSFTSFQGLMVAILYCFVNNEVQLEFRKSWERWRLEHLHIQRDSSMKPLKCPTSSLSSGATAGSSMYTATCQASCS

[21] = tested on: Rattus norvegicus; assay: Antidiabetic activity in Sprague-Dawley rat assessed as increase of plasma insulin level at 25 nmol/kg, ip administered 0.5 hrs prior to glucose challenge measured at 15 mins by ELISA; format: functional
[22] = tested on: Rattus norvegicus; assay: Anticoagulant activity in Sprague-Dawley rat assessed as activated […] time at 150 nmol/kg, iv administered for 6 days measured on day 7 by coagulometric analysis (reference value: 26.5 +/- 0.81 secs); format: functional
[23] = tested on: Rattus norvegicus; assay: Anticoagulant activity in Sprague-Dawley rat assessed as activated […] time at 25 nmol/kg, iv administered for 6 days measured on day 7 by coagulometric analysis (reference value: 26.5 +/- 0.81 secs); format: functional
[24] = tested on: Rattus norvegicus; assay: Anticoagulant activity in Sprague-Dawley rat assessed as thombin time at 150 nmol/kg, iv administered for 6 days measured on day 7 by coagulometric analysis (reference value: 19.38 +/- 0.72 secs); format: functional
[25] = tested on: Rattus norvegicus; assay: Anticoagulant activity in Sprague-Dawley rat assessed as thombin time at 25 nmol/kg, iv administered for 6 days measured on day 7 by coagulometric analysis (reference value: 19.38 +/- 0.72 secs); format: functional

SMILES | Time [4] | MRT [9] | half-life [10] | AUC [11] | Cmax [12] | Tmax [13] | Activity [14] | Activity [15] | Activity [16] | Activity [17] | fraction unbound at 3 h, 100 ug/mL [18] | half-life at 1000 ng/mL [19] | EC50 [20] | Activity [21] | also measured
CC[C@H](C)[C@H](NC(=O)[C@H](Cc1ccccc1)NC(=O)[C@H](CCC(=O)O)NC(=O)[C@H](CCCCN)NC(=O)[C@H](C)NC(=O)[C@H](C)NC(=O)[C@H](CCC(N)=O)NC(=O)CNC(=O)[C@H](CCC(=O)O)NC(=O)[C@H](CC(C)C)NC(=O)[C@H](Cc1ccc(O)cc1)NC(=O)[C@H](CO)NC(=O)[C@H](CO)NC(=O)[C@@H](NC(=O)[C@H](CC(=O)O)NC(=O)[C@H](CO)NC(=O)[C@@H](NC(=O)[C@H](Cc1ccccc1)NC(=O)[C@@H](NC(=O)CNC(=O)[C@H](CCC(=O)O)NC(=O)CNC(=O)[C@@H](N)Cc1cnc[nH]1)[C@@H](C)O)[C@@H](C)O)C(C)C)C(=O)N[C@@H](C)C(=O)N[C@@H](Cc1c[nH]c2ccccc12)C(=O)N[C@@H](CC(C)C)C(=O)N[C@H](C(=O)N[C@@H](CCCCN)C(=O)NCC(=O)N[C@@H](CCCNC(=N)N)C(=O)N[C@@H](CSC1CC(=O)N(CCCCCCCCCCCC(=O)Nc2ccc(C(c3c(O)c4ccccc4oc3=O)c3c(O)c4ccccc4oc3=O)cc2)C1=O)C(N)=O)C(C)C (some centres undefined) | 22.5 h | 29.8 h | 1130 min | 36800 ng·h/mL | 907 ng/mL | 1.3 h | Active | Active | 524.26 pM | 7.8 mM | 0.06 | 3350 min | 0.0242 nM | 1052.22 pM | PT [1]: 13.53 s; PT [2]: 13.39 s; Time [3]: 30.4 h; Activity [5]: <16 mM; Activity [6]: 16.25 mM; Activity [7]: Active; Activity [8]: <12 mM; APTT [22]: 26.48 s; APTT [23]: 26.76 s; TT [24]: 19.8 s; TT [25]: 19.4 s
CCCCCCCCCCCCCCCC(=O)N[C@@H](CCC(=O)NCCCC[C@H](NC(=O)[C@H](C)NC(=O)[C@H](C)NC(=O)[C@H](CCC(N)=O)NC(=O)CNC(=O)[C@H](CCC(=O)O)NC(=O)[C@H](CC(C)C)NC(=O)[C@H](Cc1ccc(O)cc1)NC(=O)[C@H](CO)NC(=O)[C@H](CO)NC(=O)[C@@H](NC(=O)[C@H](CC(=O)O)NC(=O)[C@H](CO)NC(=O)[C@@H](NC(=O)[C@H](Cc1ccccc1)NC(=O)[C@@H](NC(=O)CNC(=O)[C@H](CCC(=O)O)NC(=O)[C@H](C)NC(=O)[C@@H](N)Cc1cnc[nH]1)[C@@H](C)O)[C@@H](C)O)C(C)C)C(=O)N[C@@H](CCC(=O)O)C(=O)N[C@@H](Cc1ccccc1)C(=O)N[C@H](C(=O)N[C@@H](C)C(=O)N[C@@H](Cc1c[nH]c2ccccc12)C(=O)N[C@@H](CC(C)C)C(=O)N[C@H](C(=O)N[C@@H](CCCNC(=N)N)C(=O)NCC(=O)N[C@@H](CCCNC(=N)N)C(=O)NCC(=O)O)C(C)C)[C@@H](C)CC)C(=O)O [LIRAGLUTIDE] | 19 h | 18.3 h | 752 min | 18100 ng·h/mL | 902 ng/mL | 1.51 h | Active | Active | 425.34 pM | 8.3 mM | 0.087 | 1030 min | – | 992.08 pM | –
CC[C@H](C)[C@H](NC(=O)[C@H](Cc1ccccc1)NC(=O)[C@H](CCC(=O)O)NC(=O)[C@H](CCCCN)NC(=O)[C@H](C)NC(=O)[C@H](C)NC(=O)[C@H](CCC(N)=O)NC(=O)CNC(=O)[C@H](CCC(=O)O)NC(=O)[C@H](CC(C)C)NC(=O)[C@H](Cc1ccc(O)cc1)NC(=O)[C@H](CO)NC(=O)[C@H](CSC1CC(=O)N(CCCCCC(=O)Nc2ccc(C(c3c(O)c4ccccc4oc3=O)c3c(O)c4ccccc4oc3=O)cc2)C1=O)NC(=O)[C@@H](NC(=O)[C@H](CC(=O)O)NC(=O)[C@H](CO)NC(=O)[C@@H](NC(=O)[C@H](Cc1ccccc1)NC(=O)[C@@H](NC(=O)CNC(=O)[C@H](CCC(=O)O)NC(=O)CNC(=O)[C@@H](N)Cc1cnc[nH]1)[C@@H](C)O)[C@@H](C)O)C(C)C)C(=O)N[C@@H](C)C(=O)N[C@@H](Cc1c[nH]c2ccccc12)C(=O)N[C@@H](CC(C)C)C(=O)N[C@H](C(=O)N[C@@H](CCCCN)C(=O)NCC(=O)N[C@@H](CCCNC(=N)N)C(N)=O)C(C)C (some centres undefined) | – | – | – | – | – | – | – | – | – | – | 0.162 | 1240 min | 0.0336 nM | – | –
CC[C@H](C)[C@H](NC(=O)[C@H](Cc1ccccc1)NC(=O)[C@H](CCC(=O)O)NC(=O)[C@H](CCCCN)NC(=O)[C@H](C)NC(=O)[C@H](C)NC(=O)[C@H](CCC(N)=O)NC(=O)CNC(=O)[C@H](CCC(=O)O)NC(=O)[C@H](CC(C)C)NC(=O)[C@H](Cc1ccc(O)cc1)NC(=O)[C@H](CO)NC(=O)[C@H](CO)NC(=O)[C@@H](NC(=O)[C@H](CC(=O)O)NC(=O)[C@H](CO)NC(=O)[C@@H](NC(=O)[C@H](Cc1ccccc1)NC(=O)[C@@H](NC(=O)CNC(=O)[C@H](CCC(=O)O)NC(=O)CNC(=O)[C@@H](N)Cc1cnc[nH]1)[C@@H](C)O)[C@@H](C)O)C(C)C)C(=O)N[C@@H](C)C(=O)N[C@@H](Cc1c[nH]c2ccccc12)C(=O)N[C@@H](CC(C)C)C(=O)N[C@H](C(=O)N[C@@H](CSC1CC(=O)N(CCCCCCCCCCCC(=O)Nc2ccc(C(c3c(O)c4ccccc4oc3=O)c3c(O)c4ccccc4oc3=O)cc2)C1=O)C(=O)NCC(=O)N[C@@H](CCCNC(=N)N)C(N)=O)C(C)C (some centres undefined) | – | – | – | – | – | – | – | – | – | – | 0.168 | 2320 min | 0.0181 nM | – | –
